What was measured:
[1] = target: T1, Melanin-concentrating hormone receptor 1 (Homo sapiens, UniProt Q99705); experiment: Binding affinity against human Melanin-concentrating hormone receptor 1 stably transfected CHO cells was determined using [125I]MCH as radioligand; assay type: cell-based
Outline: (§1)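 Whole-cell binding in CHO cells expressing the human receptor with [125I]-MCH tracer. Nonspecific binding defined with 1 µM MCH. IC50 values from displacement by various concentrations of test compound.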

[2] = target: T1, Melanin-concentrating hormone receptor 1; experiment: Antagonistic activity against human Melanin-concentrating hormone receptor 1 stably transfected CHO cells was determined using IP3 assay; assay type: functional, cell-based
Outline: (§2)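 CHO whole cells expressing the human receptor, labelled with 5 µCi [3H]-myo-inositol in inositol-free culture medium. Phosphatidylinositol turnover stimulated by submaximal MCH in the presence of increasing ligand concentrations. Generated [3H]-inositol phosphates purified on anion-exchange resin; IC50 derived.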

[3] = target: T1, Melanin-concentrating hormone receptor 1; experiment: Binding affinity against human Melanin-concentrating hormone receptor 1 stably transfected CHO cells was determined using scintillation proximity assay (SPA); assay type: cell-based
Outline: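 Scintillation proximity binding with CHO membranes incubated with PEI-treated WGA-coupled PVT SPA beads and tracer over various test-compound concentrations. Nonspecific binding defined with 1 µM MCH; IC50 derived.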

[4] = target: T2, Melanin-concentrating hormone receptor 2 (Homo sapiens, UniProt Q969V1); experiment: Binding affinity against human Melanin-concentrating hormone receptor 2 stably transfected CHO cells was determined using [125I]MCH as radioligand; assay type: cell-based; outline: as §1
[5] = target: T2, Melanin-concentrating hormone receptor 2; experiment: Antagonistic activity against human Melanin-concentrating hormone receptor 2 stably transfected CHO cells was determined using IP3 assay; assay type: functional, cell-based; outline: as §2
[6] = Inhibitory activity against Histamine H2 receptor
[7] = Inhibitory activity against Dopamine transporter; set-up: species or system Homo sapiens
[8] = target: D(1A) dopamine receptor (Homo sapiens) (UniProt P21728); experiment: Inhibitory activity against Dopamine receptor D1 at 10 uM
[9] = target: Mu-type opioid receptor (Homo sapiens) (UniProt P35372); experiment: Inhibitory activity against Opioid receptor mu 1 at 10 uM
[10] = target: T3, Adenosine receptor A3 (Homo sapiens) (UniProt P0DMS8); experiment: Inhibitory activity against Adenosine A3 receptor at 10 uM
T3 sequence (whole entry): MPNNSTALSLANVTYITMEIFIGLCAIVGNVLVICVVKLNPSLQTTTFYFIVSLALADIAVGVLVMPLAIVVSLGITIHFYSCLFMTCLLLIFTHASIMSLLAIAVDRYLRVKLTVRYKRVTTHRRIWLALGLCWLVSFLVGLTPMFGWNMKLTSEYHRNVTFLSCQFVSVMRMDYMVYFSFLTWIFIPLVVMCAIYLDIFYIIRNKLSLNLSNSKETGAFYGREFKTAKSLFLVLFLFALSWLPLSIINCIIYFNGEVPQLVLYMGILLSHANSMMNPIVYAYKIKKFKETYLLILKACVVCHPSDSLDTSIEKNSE

[11] = target: T4, Muscarinic acetylcholine receptor M1 (Homo sapiens) (UniProt P11229); experiment: Inhibitory activity against Muscarinic acetylcholine receptor M1 at 10 uM
T4 sequence (whole entry): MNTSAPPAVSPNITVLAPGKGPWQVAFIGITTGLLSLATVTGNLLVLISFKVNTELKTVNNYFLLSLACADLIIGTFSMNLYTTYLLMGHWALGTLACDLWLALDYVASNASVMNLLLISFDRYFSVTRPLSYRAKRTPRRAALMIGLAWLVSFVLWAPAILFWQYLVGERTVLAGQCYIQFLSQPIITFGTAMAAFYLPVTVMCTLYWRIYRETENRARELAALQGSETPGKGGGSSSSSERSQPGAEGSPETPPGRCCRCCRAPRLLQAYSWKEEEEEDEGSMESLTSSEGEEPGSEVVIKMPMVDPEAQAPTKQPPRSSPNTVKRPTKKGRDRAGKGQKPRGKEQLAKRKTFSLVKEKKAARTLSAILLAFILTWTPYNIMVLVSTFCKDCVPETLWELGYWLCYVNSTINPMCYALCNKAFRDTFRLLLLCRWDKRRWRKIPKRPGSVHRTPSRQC

[12] = target: Sodium-dependent noradrenaline transporter (Homo sapiens) (UniProt P23975); experiment: Inhibitory activity against Norepinephrine transporter at 10 uM
[13] = Inhibitory activity against 5-hydroxytryptamine 2A receptor
[14] = Inhibitory activity against 5-hydroxytryptamine 2C receptor
[15] = target: D(2) dopamine receptor (Homo sapiens) (UniProt P14416); experiment: Inhibitory activity against Dopamine receptor D2 at 10 uM
[16] = target: Sigma non-opioid intracellular receptor 1 (Homo sapiens) (UniProt Q99720); experiment: Inhibitory activity against Opioid receptor sigma 1 at 10 uM
[17] = inhibitory activity against sodium channel (site 2) at 10 uM
[18] = target: T5, Muscarinic acetylcholine receptor M2 (Homo sapiens) (UniProt P08172); experiment: Inhibitory activity against Muscarinic acetylcholine receptor M2 at 10 uM
T5 sequence (whole entry): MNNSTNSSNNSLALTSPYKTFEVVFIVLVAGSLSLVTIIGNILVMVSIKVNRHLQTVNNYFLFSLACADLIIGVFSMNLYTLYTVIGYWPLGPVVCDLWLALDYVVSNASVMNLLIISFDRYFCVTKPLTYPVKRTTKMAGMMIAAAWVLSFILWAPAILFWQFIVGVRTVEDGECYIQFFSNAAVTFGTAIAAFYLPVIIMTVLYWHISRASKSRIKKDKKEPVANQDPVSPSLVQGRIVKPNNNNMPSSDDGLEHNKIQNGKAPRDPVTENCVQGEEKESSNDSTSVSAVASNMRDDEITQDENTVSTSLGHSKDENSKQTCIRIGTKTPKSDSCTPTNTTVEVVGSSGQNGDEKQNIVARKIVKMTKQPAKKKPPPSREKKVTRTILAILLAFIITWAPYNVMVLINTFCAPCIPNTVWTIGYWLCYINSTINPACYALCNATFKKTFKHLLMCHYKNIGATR

T2 sequence (Q969V1 whole entry): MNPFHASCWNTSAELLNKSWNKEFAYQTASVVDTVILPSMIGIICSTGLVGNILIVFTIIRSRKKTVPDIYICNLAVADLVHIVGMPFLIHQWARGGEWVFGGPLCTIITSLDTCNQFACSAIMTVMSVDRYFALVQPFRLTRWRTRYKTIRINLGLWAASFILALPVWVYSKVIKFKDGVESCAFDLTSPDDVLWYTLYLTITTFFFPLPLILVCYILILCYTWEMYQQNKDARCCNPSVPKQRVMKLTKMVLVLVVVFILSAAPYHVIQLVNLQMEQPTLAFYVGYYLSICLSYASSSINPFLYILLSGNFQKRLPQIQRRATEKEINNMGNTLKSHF
T1 sequence (Q99705 whole entry): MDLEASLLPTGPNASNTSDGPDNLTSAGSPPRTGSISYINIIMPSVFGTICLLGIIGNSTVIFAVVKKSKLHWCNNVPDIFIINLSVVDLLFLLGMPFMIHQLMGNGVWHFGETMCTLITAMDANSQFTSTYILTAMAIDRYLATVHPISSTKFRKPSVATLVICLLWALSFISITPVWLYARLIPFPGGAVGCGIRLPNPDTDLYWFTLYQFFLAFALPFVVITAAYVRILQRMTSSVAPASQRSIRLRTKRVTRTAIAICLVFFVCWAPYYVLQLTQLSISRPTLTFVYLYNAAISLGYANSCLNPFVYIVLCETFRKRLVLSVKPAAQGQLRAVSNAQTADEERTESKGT
D(1A) dopamine receptor (Homo sapiens), sequence (P21728 whole entry): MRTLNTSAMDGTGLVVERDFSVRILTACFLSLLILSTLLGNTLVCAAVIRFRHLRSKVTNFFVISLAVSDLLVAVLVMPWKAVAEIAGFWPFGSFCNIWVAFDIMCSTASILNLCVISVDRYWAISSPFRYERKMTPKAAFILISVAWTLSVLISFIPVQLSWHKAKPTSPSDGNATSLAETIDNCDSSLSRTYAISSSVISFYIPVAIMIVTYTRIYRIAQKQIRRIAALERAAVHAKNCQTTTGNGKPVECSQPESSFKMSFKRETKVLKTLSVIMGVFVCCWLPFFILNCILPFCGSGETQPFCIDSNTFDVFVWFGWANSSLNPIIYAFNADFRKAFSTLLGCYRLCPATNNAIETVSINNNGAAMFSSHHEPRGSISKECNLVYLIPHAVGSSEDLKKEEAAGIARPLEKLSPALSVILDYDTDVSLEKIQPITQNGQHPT
Mu-type opioid receptor (Homo sapiens), sequence (P35372 whole entry): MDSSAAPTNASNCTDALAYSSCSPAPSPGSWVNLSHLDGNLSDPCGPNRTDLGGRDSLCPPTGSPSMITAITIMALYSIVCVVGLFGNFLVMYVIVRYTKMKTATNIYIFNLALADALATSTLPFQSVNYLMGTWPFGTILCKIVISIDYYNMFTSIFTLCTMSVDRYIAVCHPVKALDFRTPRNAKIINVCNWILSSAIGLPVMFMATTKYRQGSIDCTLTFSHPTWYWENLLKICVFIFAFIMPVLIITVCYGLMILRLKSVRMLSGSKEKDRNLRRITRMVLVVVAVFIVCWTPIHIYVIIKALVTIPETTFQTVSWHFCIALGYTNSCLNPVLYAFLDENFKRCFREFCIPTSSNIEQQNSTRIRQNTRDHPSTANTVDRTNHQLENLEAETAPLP
Sodium-dependent noradrenaline transporter (Homo sapiens), sequence (P23975 whole entry): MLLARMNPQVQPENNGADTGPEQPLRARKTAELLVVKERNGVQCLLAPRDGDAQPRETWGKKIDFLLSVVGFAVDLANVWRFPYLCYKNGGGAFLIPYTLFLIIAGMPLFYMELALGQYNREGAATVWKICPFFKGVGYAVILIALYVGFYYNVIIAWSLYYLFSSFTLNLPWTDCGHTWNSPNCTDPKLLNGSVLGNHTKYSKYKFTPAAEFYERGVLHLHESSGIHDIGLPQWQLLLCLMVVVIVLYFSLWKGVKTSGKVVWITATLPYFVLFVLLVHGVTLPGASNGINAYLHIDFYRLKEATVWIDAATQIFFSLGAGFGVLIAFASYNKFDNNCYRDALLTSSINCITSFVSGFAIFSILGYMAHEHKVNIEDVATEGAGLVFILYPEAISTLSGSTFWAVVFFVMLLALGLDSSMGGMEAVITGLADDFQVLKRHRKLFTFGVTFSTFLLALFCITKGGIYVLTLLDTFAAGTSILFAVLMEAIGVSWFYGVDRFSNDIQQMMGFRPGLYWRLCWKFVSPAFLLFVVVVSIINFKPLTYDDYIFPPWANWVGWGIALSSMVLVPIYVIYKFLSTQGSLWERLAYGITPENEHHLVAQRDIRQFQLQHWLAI
D(2) dopamine receptor (Homo sapiens), sequence (P14416 whole entry): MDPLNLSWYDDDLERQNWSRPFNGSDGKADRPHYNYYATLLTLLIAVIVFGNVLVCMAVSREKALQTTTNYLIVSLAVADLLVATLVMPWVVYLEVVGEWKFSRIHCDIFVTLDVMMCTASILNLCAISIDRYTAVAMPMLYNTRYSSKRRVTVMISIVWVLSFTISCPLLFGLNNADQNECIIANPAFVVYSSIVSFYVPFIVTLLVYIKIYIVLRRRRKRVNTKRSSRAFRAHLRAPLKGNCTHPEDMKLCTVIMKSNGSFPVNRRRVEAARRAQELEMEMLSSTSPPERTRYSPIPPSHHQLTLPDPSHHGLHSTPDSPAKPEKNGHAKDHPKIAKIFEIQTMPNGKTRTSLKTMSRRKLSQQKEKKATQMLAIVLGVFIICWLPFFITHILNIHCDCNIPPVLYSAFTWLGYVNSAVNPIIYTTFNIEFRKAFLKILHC
Sigma non-opioid intracellular receptor 1 (Homo sapiens), sequence (Q99720 whole entry): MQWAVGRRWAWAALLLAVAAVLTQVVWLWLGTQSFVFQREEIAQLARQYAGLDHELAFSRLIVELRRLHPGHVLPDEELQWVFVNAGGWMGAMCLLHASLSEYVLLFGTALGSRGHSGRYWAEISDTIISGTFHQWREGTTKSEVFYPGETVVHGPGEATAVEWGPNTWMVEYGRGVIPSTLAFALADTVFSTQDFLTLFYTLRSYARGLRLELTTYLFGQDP

| IC50 [1] [nM] | IC50 [2] [nM] | IC50 [3] [nM] | SMILES | also measured |
| --- | --- | --- | --- | --- |
| 2450 |  |  | CCN(CC)CCNC(=O)c1ccc(-c2noc(-c3ccc(Oc4ccccc4)cc3)n2)cc1 |  |
| 2410 | 12000 |  | COc1cc(NC(=O)c2ccc(-c3ccccc3)cc2)ccc1C(=O)NCCN(C)C | IC50 [4]: > 100000 nM |
|  |  | 540 | CCN(CC)CCNC(=O)c1ccc(N(C)C(=O)Nc2ccc(Oc3ccccc3)cc2)cc1OC |  |
|  |  | 5800 | CCN(CC)CCNC(=O)c1ccc(NC(=O)N(C)c2ccc(Oc3ccccc3)cc2)cc1OC |  |
|  |  | > 100000 | CCN(CC)CCNC(=O)c1ccc(N(C)C(=O)N(C)c2ccc(Oc3ccccc3)cc2)cc1OC |  |
| 530 | 3450 |  | CCN1CCCC1CNC(=O)c1ccc(NC(=O)Nc2ccc(Oc3ccccc3)cc2)cc1OC (stereo unspecified) |  |
| 370 |  |  | CCN(CC)CCNC(=O)c1ccc(NC(=O)c2ccc(-c3ccccc3)cc2)cc1OC |  |
|  |  | > 100000 | CCN(CC)CCNC(=O)c1ccc(NC(=O)Nc2ccccc2)cc1OC |  |
| 240 | 1950 |  | CCOc1cc(NC(=O)Nc2ccc(Oc3ccccc3)cc2)ccc1C(=O)NCCN(CC)CC |  |
| 1970 | 6810 |  | CCN(CC)CCNC(=O)c1ccc(NC(=O)c2ccc(Oc3ccccc3)cc2)cc1OC |  |
|  |  | > 100000 | CCN(CC)CCN(C)C(=O)c1ccc(NC(=O)Nc2ccc(Oc3ccccc3)cc2)cc1OC |  |
| 140 | 880 | 720 | CCN(CC)CCNC(=O)c1ccc(NC(=O)Nc2ccc(Oc3ccccc3)cc2)cc1OC |  |
|  |  | 3500 | CCN(CC)CCNC(=O)c1ccc(NC(=O)Nc2ccc(Oc3ccccc3)cc2)cc1 |  |
| 1920 |  |  | COc1cc(NC(=O)c2ccc(Oc3ccccc3)cc2)ccc1C(=O)NCCCN(C)C |  |
|  |  | 11000 | CCN(CC)CCN(C)C(=O)c1ccc(NC(=O)Nc2ccc(Oc3ccccc3)cc2)cc1 |  |
|  |  | > 100000 | CCN(CC)CCNC(=O)c1ccc(N2CCN(c3ccc(Oc4ccccc4)cc3)C2=O)cc1OC |  |
|  |  | > 100000 | CCN(CC)CCNC(=O)c1cc(Cl)c(NC(=O)Nc2ccc(Oc3ccccc3)cc2)cc1OC |  |

More lines, now with the values behind:

| SMILES | IC50 [1] [nM] | IC50 [2] [nM] | IC50 [3] [nM] | also measured |
| --- | --- | --- | --- | --- |
| CN(C)CCNC(=O)c1ccc(NC(=O)c2ccc(-c3ccccc3)cc2)cc1 | > 100000 |  |  |  |
| COc1cc(NC(=O)Nc2ccc(Nc3ccccc3)cc2)ccc1C(=O)NCCCN1CCCCC1 | 850 | 1440 |  |  |
| CCN(CC)CCNC(=O)c1ccc(NC(=O)Nc2cccc(OC(F)(F)F)c2)cc1OC |  |  | 2500 |  |
| COc1cc(NC(=O)c2ccc(-c3ccccc3)cc2)ccc1C(=O)NCCN1CCN(Cc2ccccc2)CC1 | 640 |  |  |  |
| COc1cc(NC(=O)Nc2ccc(Oc3ccccc3)cc2)ccc1C(=O)NCCCN1CCCCC1 | 50 |  |  | IC50 [4]: 10000 nM; IC50 [5]: > 100000 nM |
| COc1cc(NC(=O)Nc2cccc(Oc3ccccc3)c2)ccc1C(=O)NCCCN1CCCCC1 | 20 | 30 |  | IC50 [4]: > 100000 nM |
| CCN(CC)CCNC(=O)c1ccc(NC(=O)Nc2ccc(OC(F)(F)F)cc2Br)cc1OC |  |  | 8800 |  |
| CCN(CC)CCNC(=O)c1ccc(NC(=O)Nc2ccc(C(C)=O)cc2)cc1OC |  |  | 13000 |  |
| COc1cc(NC(=O)Nc2cccc(Nc3ccccc3)c2)ccc1C(=O)NCCCN1CCCCC1 | 8.1 | 25 |  | IC50 [4]: 10000 nM |
| COc1cc(NC(=O)Nc2ccccc2Oc2ccccc2)ccc1C(=O)NCCCN1CCCCC1 | > 10000 |  |  |  |
| CCN(CC)CCNC(=O)c1ccc(NC(=O)Nc2ccc(Br)cc2)cc1OC |  |  | 250 |  |
| COc1cc(NC(=O)c2ccc(-c3ccccc3)cc2)ccc1C(=O)NCCCN(C)C | 640 | 5290 |  | IC50 [4]: > 100000 nM |
| CCN(CC)CCNC(=O)c1ccc(NC(=O)Nc2cccc(SC)c2)cc1OC |  |  | 4700 |  |
| CCN(CC)CCNC(=O)c1ccc(NC(=O)Nc2ccc(C(=O)C(F)(F)F)cc2)cc1OC |  |  | 5900 |  |
| CCN(CC)CCNC(=O)c1ccc(NC(=O)Nc2ccc(OC(F)(F)F)cc2)cc1 | 60 | 250 |  | IC50 [4]: > 100000 nM; IC50 [5]: > 100000 nM |
| CCN(CC)CCNC(=O)c1ccc(NC(=O)Nc2cc(Cl)cc(Cl)c2)cc1OC |  |  | 4800 |  |
| CCN(CC)CCNC(=O)c1ccc(NC(=O)Nc2ccc(C(F)(F)F)cc2)cc1OC | 20 | 170 | 50 | IC50 [4]: > 100000 nM |

| SMILES | IC50 [1] [nM] | IC50 [2] [nM] | IC50 [3] [nM] | also measured |
| --- | --- | --- | --- | --- |
| CCN(CC)CCNC(=O)c1ccc(NC(=O)Nc2ccc(Cl)c(Cl)c2)cc1OC |  |  | 710 |  |
| CCN(CC)CCNC(=O)c1ccc(NC(=O)Nc2cccc(C(F)(F)F)c2)cc1OC |  |  | 7900 |  |
| COc1cc(NC(=O)Nc2ccc(-c3ccccc3)cc2)ccc1C(=O)NCCCN(C)C | 1480 |  | 9100 |  |
| COc1cc(NC(=O)Nc2cccc(Oc3ccccc3)c2)ccc1C(=O)NCCCN1CCOCC1 | 70 | 110 |  | IC50 [6]: 1800 nM; IC50 [7]: 1500 nM; inhibition [8]: 57%; inhibition [9]: 48%; IC50 [4]: > 100000 nM; inhibition [10]: 48%; inhibition [11]: 64%; inhibition [12]: 68%; IC50 [13]: 670 nM; IC50 [5]: > 100000 nM; IC50 [14]: 1300 nM |
| O=C(Nc1ccc(Oc2ccccc2)cc1)Nc1ccc(C(=O)NCCN2CCN(Cc3ccccc3)CC2)cc1 | 140 | 5820 |  | IC50 [4]: 2880 nM |
| COc1cc(NC(=O)c2ccc(-c3ccccc3)cc2)ccc1C(=O)NC1CCN(Cc2ccccc2)CC1 | 130 |  |  |  |
| CCN(CC)CCNC(=O)c1ccc(NC(=O)Nc2ccc(OC(F)(F)F)cc2)cc1OC | 50 | 260 | 150 | IC50 [6]: 2200 nM; IC50 [7]: 6900 nM; inhibition [8]: 78%; inhibition [15]: 79%; inhibition [9]: 44%; IC50 [4]: > 100000 nM; inhibition [10]: 36%; inhibition [16]: 65%; inhibition [17]: 76%; inhibition [11]: 72%; inhibition [18]: 46%; inhibition [12]: 67%; IC50 [13]: 1300 nM; IC50 [14]: 310 nM |
| CCN1CCCC1CNC(=O)c1ccc(-c2noc(-c3ccc(Oc4ccccc4)cc3)n2)cc1 (stereo unspecified) | 1900 |  |  |  |
| CCN1CCCC1CNC(=O)c1ccc(NC(=O)Nc2ccc(Oc3ccccc3)cc2)cc1 (stereo unspecified) | 250 | 1300 |  | IC50 [4]: 6310 nM |
| CCN(CC)CCNC(=O)c1ccc(NC(=O)Nc2ccc(F)cc2)cc1OC |  |  | 15800 |  |
| CCN(CC)CCNC(=O)c1ccc(NC(=O)Nc2ccc(SC)cc2)cc1OC |  |  | 960 |  |
| CCN(CC)CCNC(=O)c1ccc(NC(=O)Nc2cc(OC)cc(OC)c2)cc1OC |  |  | 18000 |  |
| CCN(CC)CCNC(=O)c1ccc(NC(=O)Nc2ccc(C(F)(F)F)cc2)cc1 | 5.3 | 170 |  |  |
| CCN(CC)CCNC(=O)c1ccc(NC(=O)Nc2ccc(F)c(Cl)c2)cc1OC |  |  | 3900 |  |
| CCN(CC)CCNC(=O)c1ccc(NC(=O)Nc2ccc(C#N)cc2)cc1OC |  |  | 3200 |  |
| CCN(CC)CCNC(=O)c1ccc(NC(=O)Nc2ccc(SC(F)(F)F)cc2)cc1OC |  |  | 200 |  |
